Results reported in ChEMBL document CHEMBL3098124, “Design, synthesis and anti-Alzheimer properties of dimethylaminomethyl-substituted curcumin derivatives” (Bioorg Med Chem Lett, 2014).

Tests used:
[1] = tested on: Radical scavenging activity; assay: Antioxidant activity assessed as DPPH free radical scavenging activity after 4 hrs; type: functional
How it was run: (§1)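 In vitro scavenging of DPPH or galvinoxyl radicals by a literature method. IC50 reported in µM as mean ± S.E.M.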

[2] = Antioxidant activity assessed as galvinoxyl free radical scavenging activity after 19 hrs; type: functional; how it was run: as §1
[3] = molecular target: Amyloid-beta precursor protein (Homo sapiens) (UniProt P05067); assay: Inhibition of amyloid beta-42 self-aggregation (unknown origin) at 100 uM after 1 hr by ThT fluorescence assay relative to control
How it was run: (§2)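 Aβ42 self-aggregation read by Thioflavin T fluorescence. Test concentrations were 5, 50 and 100 µM. Each result is the mean of 3 measurements ± SEM. Statistics by one-way ANOVA with Tukey's multiple comparison test against Aβ alone.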

[4] = molecular target: Amyloid-beta precursor protein (Homo sapiens) (UniProt P05067); assay: Inhibition of amyloid beta-42 self-aggregation (unknown origin) after 1 hr by ThT fluorescence assay; how it was run: as §2
[5] = molecular target: Amyloid-beta precursor protein (Homo sapiens) (UniProt P05067); assay: Inhibition of amyloid beta-42 self-aggregation (unknown origin) at 50 uM after 1 hr by ThT fluorescence assay relative to control; how it was run: as §2
[6] = Aqueous solubility of the compound; type: physicochemical
[7] = n-octanol-water partition coefficient, log P of the compound by HPLC analysis; type: physicochemical
How it was run: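 Experimental logP determined in an octanol–water system for two representative compounds. All other values were calculated in silico.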

[8] = Chemical stability of the compound in PBS at pH 7.4 at […] measured up to 120 mins by absorption spectroscopic analysis in presence of 0.1% FBS; type: physicochemical; settings: buffer, pH 7.4, 2 h
How it was run: (§3)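 Visible absorption at 410 nm tracked over time in phosphate-buffered solution, pH 7.4, under daylight. FBS was 0.1% for line 5 and absent for line 4. Stability expressed as A/A0, with A0 the absorbance at 0 min.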

[9] = Chemical stability of the compound in PBS at pH 7.4 at […] measured up to 120 mins by absorption spectroscopic analysis in absence of 0.1% FBS; type: physicochemical; settings: buffer, pH 7.4, 2 h; how it was run: as §3

Amyloid-beta precursor protein (Homo sapiens), sequence (P05067 whole entry): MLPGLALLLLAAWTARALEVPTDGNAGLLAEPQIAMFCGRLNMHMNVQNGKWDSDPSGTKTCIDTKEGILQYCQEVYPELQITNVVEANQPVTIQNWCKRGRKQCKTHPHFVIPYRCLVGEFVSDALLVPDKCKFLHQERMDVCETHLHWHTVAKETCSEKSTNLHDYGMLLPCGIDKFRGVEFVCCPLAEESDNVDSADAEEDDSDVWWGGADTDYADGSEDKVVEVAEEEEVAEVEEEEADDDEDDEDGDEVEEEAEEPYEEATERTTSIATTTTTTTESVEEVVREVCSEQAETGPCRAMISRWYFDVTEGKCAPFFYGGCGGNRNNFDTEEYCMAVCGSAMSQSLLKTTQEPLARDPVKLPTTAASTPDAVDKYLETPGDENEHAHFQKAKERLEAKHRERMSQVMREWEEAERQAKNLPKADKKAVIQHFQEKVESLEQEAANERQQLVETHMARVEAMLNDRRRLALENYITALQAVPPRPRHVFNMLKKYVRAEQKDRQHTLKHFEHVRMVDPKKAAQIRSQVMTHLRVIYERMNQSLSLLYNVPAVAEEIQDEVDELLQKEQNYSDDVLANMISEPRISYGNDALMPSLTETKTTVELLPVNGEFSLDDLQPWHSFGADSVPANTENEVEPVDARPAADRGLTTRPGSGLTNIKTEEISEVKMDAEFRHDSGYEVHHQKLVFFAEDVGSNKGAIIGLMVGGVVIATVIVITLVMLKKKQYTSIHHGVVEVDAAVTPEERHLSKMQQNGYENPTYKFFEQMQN

SMILES	IC50 [1]	IC50 [2]	other results
CN(C)Cc1cc(/C=C/C(=O)/C=C(O)/C=C/c2ccc(F)cc2)ccc1O	24.1 µM	22.3 µM	
CN(C)Cc1cc(/C=C/C(=O)/C=C(O)/C=C/c2ccc(O)c(CN(C)C)c2)ccc1O [listing 1 of 2 here]			inhibition [3]: 32%; inhibition [4]: Dose-dependent effect; inhibition [5]: 28%
COc1cc(/C=C/C(O)=C/C(=O)/C=C/c2ccc(O)c(CN(C)C)c2)ccc1O.Cl			solubility [6]: 1200 µg/mL
COc1cc(/C=C/C(O)=C/C(=O)/C=C/c2ccc(O)c(CN(C)C)c2)ccc1O			logP [7]: 3.65
CN(C)Cc1cc(/C=C/C(=O)/C=C(O)/C=C/c2ccc(Cl)cc2)ccc1O	11.1 µM	41.1 µM	
COc1ccc(/C=C/C(O)=C/C(=O)/C=C/c2ccc(O)c(CN(C)C)c2)cc1	15.1 µM	11.9 µM	
Cc1ccc(/C=C/C(O)=C/C(=O)/C=C/c2ccc(O)c(CN(C)C)c2)cc1	18.7 µM	22 µM	
CN(C)Cc1cc(/C=C/C(=O)/C=C(O)/C=C/c2ccc(O)c(CN(C)C)c2)ccc1O.Cl.Cl			solubility [6]: 16700 µg/mL
CN(C)Cc1cc(/C=C/C(=O)/C=C(O)/C=C/c2ccc(O)cc2)ccc1O	1.5 µM	7.6 µM	
COc1cc(/C=C/C(=O)CC(=O)/C=C/c2ccc(O)c(OC)c2)ccc1O			inhibition [3]: 29%; inhibition [4]: Dose-dependent effect; inhibition [5]: 24%

Second part, led by results:

IC50 [1]	IC50 [2]	SMILES	other results
4 µM	6.9 µM	CN(C)Cc1cc(/C=C/C(=O)/C=C(O)/C=C/c2cccc(O)c2)ccc1O	
1.6 µM	4.9 µM	CN(C)Cc1cc(/C=C/C(=O)/C=C(O)/C=C/c2ccc(O)c(CN(C)C)c2)ccc1O [listing 2 of 2 here]	Stability [8]: Stable; logP [7]: 3.48; Stability [9]: Stable
29.9 µM	27.4 µM	COc1ccc(/C=C/C(O)=C/C(=O)/C=C/c2ccc(O)c(CN(C)C)c2)cc1OC	
